Source: ChEMBL document CHEMBL2311392, “Differential interactions of rifabutin with human and bacterial membranes: implication for its therapeutic and toxic effects” (J Med Chem, 2013)

Tests used:
[1] = Drug localization in DPH-PA probe-labeled DMPG liposomes at 37 +/- 0.1 degC by fluorescence quenching; assay type: physicochemical
Summary of the method: (§1)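 LUVs (100 nm extrusion) of DMPC or DMPG at 500 μM total lipid in HEPES 0.01 M, I = 0.1 M (NaCl), pH 7.4, labelled with DPH or DPH-PA (probe:lipid 1:300). Drug (0–27 μM) incubated 30 min at 37.0 °C in the dark. Steady-state intensity (ex 357/360, em 427/430 nm) and lifetime read, corrected for quencher absorbance. Membrane drug concentration taken from Kp. Stern–Volmer constants obtained at 37.0 and 42.0 °C.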

[2] = test system: Lipid bilayer; assay: Binding affinity to DPH probe-labeled DMPG liposomes assessed as main phase transition temperature at 30 uM by steady-state fluorescence anisotrope (reference value: 24.1 +/- 0.5 degC)
[3] = test system: Lipid bilayer; assay: Binding affinity to DPH probe-labeled DMPC liposomes assessed as main phase transition temperature at 30 uM by steady-state fluorescence anisotrope (reference value: 24.4 +/- 0.2 degC)
[4] = Drug localization in DPH-PA probe-labeled DMPG liposomes at 42 +/- 0.1 degC by fluorescence quenching; assay type: physicochemical; summary of the method: as §1
[5] = Drug localization in DPH probe-labeled DMPG liposomes at 37 +/- 0.1 degC by fluorescence quenching; assay type: physicochemical; summary of the method: as §1
[6] = test system: Lipid bilayer; assay: Binding affinity to DPH-PA probe-labeled DMPG liposomes assessed as binding constant by fluorescence quenching assay; summary of the method: as §1
[7] = Drug localization in DPH probe-labeled DMPC liposomes at 42 +/- 0.1 degC by fluorescence quenching; assay type: physicochemical; summary of the method: as §1
[8] = test system: Lipid bilayer; assay: Binding affinity to DPH-PA probe-labeled DMPC liposomes assessed as binding constant by fluorescence quenching assay; summary of the method: as §1
[9] = test system: Lipid bilayer; assay: Binding affinity to DPH probe-labeled DMPC liposomes assessed as binding constant by fluorescence quenching assay; summary of the method: as §1
[10] = Drug localization in DPH-PA probe-labeled DMPC liposomes at 42 +/- 0.1 degC by fluorescence quenching; assay type: physicochemical; summary of the method: as §1
[11] = Drug localization in DPH-PA probe-labeled DMPC liposomes at 37 +/- 0.1 degC by fluorescence quenching; assay type: physicochemical; summary of the method: as §1
[12] = test system: Lipid bilayer; assay: Binding affinity to DPH-PA probe-labeled DMPG liposomes assessed as main phase transition temperature at 30 uM by steady-state fluorescence anisotrope (reference value: 23.9 +/- 0.3 degC); conditions: Microsome
[13] = Drug localization in DPH probe-labeled DMPG liposomes at 42 +/- 0.1 degC by fluorescence quenching; assay type: physicochemical; summary of the method: as §1
[14] = test system: Lipid bilayer; assay: Binding affinity to DPH probe-labeled DMPG liposomes assessed as binding constant by fluorescence quenching assay; summary of the method: as §1
[15] = Drug localization in DPH probe-labeled DMPC liposomes at 37 +/- 0.1 degC by fluorescence quenching; assay type: physicochemical; summary of the method: as §1
[16] = test system: Lipid bilayer; assay: Binding affinity to DPH-PA probe-labeled DMPC liposomes assessed as main phase transition temperature at 30 uM by steady-state fluorescence anisotrope (reference value: 24.6 +/- 0.3 degC); conditions: Microsome

CO[C@H]1/C=C/O[C@@]2(C)Oc3c(C)c(O)c4c(c3C2=O)C2=NC3(CCN(CC(C)C)CC3)NC2=C(NC(=O)/C(C)=C\C=C\[C@H](C)[C@H](O)[C@@H](C)[C@@H](O)[C@@H](C)[C@H](OC(C)=O)[C@@H]1C)C4=O [RIFABUTIN]
KSV [1]: 181 M⁻¹
Tm [2]: 24.4 °C
Tm [3]: 24.5 °C
KSV [4]: 121 M⁻¹
KSV [5]: 167 M⁻¹
Kq [6]: 2.6e+10 M⁻¹ s⁻¹
KSV [7]: 156 M⁻¹
Kq [8]: 2.9e+10 M⁻¹ s⁻¹
Kq [9]: 2.7e+10 M⁻¹ s⁻¹
KSV [10]: 76 M⁻¹
KSV [11]: 165 M⁻¹
Tm [12]: 24.2 °C
KSV [13]: 132 M⁻¹
Kq [14]: 1.9e+10 M⁻¹ s⁻¹
KSV [15]: 216 M⁻¹
Tm [16]: 24.5 °C
